Data on eight molecules can be found in publication PMC3823235 (Biochemistry, 2013).

For series [1] the following is noted: alleviated by folic acid co-supplementation; cited from earlier work.
For series [2], the target named is recombinant human aminoimidazole carboxamide ribonucleotide transformylase (hAICAR Tfase) (Homo sapiens, UniProt P31939). Description: hAICAR Tfase enzyme inhibition assay. Format: biochemical. In outline: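 Recombinant human enzyme; method otherwise follows earlier work. Reaction kinetics followed for 2 min after initiation. Ki obtained from Dixon plots.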
Series [3] has as its system CCRF-CEM human leukemia cell lines. In words: Growth inhibition assay, CCRF-CEM. Format: cell-based.
For series [4] the test system is unchanged. The note with it: read-out: IC50, cell-based growth inhibition; reported as low as; cited from earlier work.
The subject of a further series is CCRF-CEM/FPGS^-. In words: Growth inhibition assay, FPGS-deficient mutant cells. Format: cell-based, human. Conditions: read-out: CCRF-CEM/FPGS^- IC50, (−) T, (−) H.
The test system of another series is CCRF-CEM/MTX. Description: Growth inhibition assay, RFC-deficient mutant cells. In kind it is cell-based, human. Conditions: read-out: CCRF-CEM/MTX IC50, (−) T, (−) H.
Series [5] has as its system solid murine and human tumors. The note with it: tumors that did not respond to methotrexate; cited from earlier work.
The target of another series is GAR Tfase. The note with it: read-out: Ki, GAR Tfase; cited from earlier work.
Series [6] has as its system anti-folate resistant human leukemia cell lines. Conditions: cited from earlier work.
[7] abbreviates: read-out: Inhibition Ki, hAICAR Tfase, Dixon plots.
Setting [8] is: read-out: CCRF-CEM IC50, (+) T, (−) H, with thymidine, no hypoxanthine.
The mark [9] stands for this setting: read-out: CCRF-CEM IC50, (−) T, (+) H, no thymidine, with hypoxanthine.
Setting [10] is: read-out: CCRF-CEM IC50, (−) T, (−) H, Table 1, no thymidine, no hypoxanthine.
The mark [11] stands for this setting: read-out: CCRF-CEM IC50, (−) T, (−) H, Table 2, parent cell line.

Like-named read-outs stand apart in the source and are kept apart here.

In general, Ki refers to a dissociation constant, usually derived from enzyme kinetics or from competition with a known ligand.

Sequence of recombinant human aminoimidazole carboxamide ribonucleotide transformylase (hAICAR Tfase) (P31939 whole entry): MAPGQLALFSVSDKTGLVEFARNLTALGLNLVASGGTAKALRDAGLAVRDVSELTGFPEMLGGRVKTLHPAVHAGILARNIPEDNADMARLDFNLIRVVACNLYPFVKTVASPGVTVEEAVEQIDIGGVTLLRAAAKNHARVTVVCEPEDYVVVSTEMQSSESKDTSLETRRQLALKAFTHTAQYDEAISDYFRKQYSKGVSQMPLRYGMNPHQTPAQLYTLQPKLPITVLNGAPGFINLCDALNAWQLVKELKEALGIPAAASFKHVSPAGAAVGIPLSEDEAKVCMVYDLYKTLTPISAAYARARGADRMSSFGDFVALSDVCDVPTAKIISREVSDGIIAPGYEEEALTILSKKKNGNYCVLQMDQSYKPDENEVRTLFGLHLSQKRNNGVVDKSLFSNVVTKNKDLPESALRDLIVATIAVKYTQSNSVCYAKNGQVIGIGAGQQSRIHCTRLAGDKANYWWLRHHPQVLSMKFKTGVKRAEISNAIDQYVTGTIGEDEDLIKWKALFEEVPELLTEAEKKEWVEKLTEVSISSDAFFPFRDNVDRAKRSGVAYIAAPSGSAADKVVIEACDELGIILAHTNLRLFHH

As to `Nc1nc2c(c(=O)[nH]1)C[C@@H](CCc1ccc(C(=O)N[C@@H](CCC(=O)O)C(=O)O)cc1)CN2` [3 Lometrexol, Lometrexol], the “Adverse effect in patients” value in series [1] is listed as “some patients suffered cumulative myelosuppression”. For the same molecule, in series [2], the Ki is over 100000 nM. Also, the IC50 in series [3] (Homo sapiens, CCRF-CEM, read-out: CCRF-CEM IC50, (−) T, (+) H) was over 10000 nM; in [4], 2.9 nM; in the series on CCRF-CEM/FPGS^- (Homo sapiens, CCRF-CEM), over 10000 nM.
In the case of `CS[C@H](CCCc1c(N)nc(N)[nH]c1=O)c1ccc(C(=O)NC(CCC(=O)O)C(=O)O)cc1` (stereo partly drawn) [10R-8, 10R-methylthio-DDACTHF], in series [2] (setting [7]), the Ki was over 100000 nM. Further, the IC50 is 80 nM in series [3] (setting [8]); over 10000 nM in series [3] (setting [9]); 80 nM in series [3] (setting [10]); 80 nM in series [3] (read-out: IC50, CCRF-CEM growth inhibition); 70 nM in the series on CCRF-CEM/MTX.
With `CS[C@@H](CCCc1c(N)nc(N)[nH]c1=O)c1ccc(C(=O)NC(CCC(=O)O)C(=O)O)cc1` (stereo partly drawn) [10S-7, 10S-methylthio-DDACTHF], the Ki in series [2] (setting [7]) was over 100000 nM. In addition, the IC50 in series [3] (setting [8]) was 70 nM; in series [3] (setting [9]) it was over 10000 nM; in series [3] (setting [10]), 50 nM; in series [3] (setting [11]), 60 nM; in the series on CCRF-CEM/MTX, 60 nM; in the series with CCRF-CEM/FPGS^- (FPGS-deficient mutant), 5000 nM.
In the case of `Nc1nc(N)c(CCCCc2ccc(C(=O)NC(CCC(=O)O)C(=O)O)cc2)c(=O)[nH]1` (stereo not shown) [DDACTHF], the inhibition constant (Ki) in series [2] (setting [7]) worked out at 20000 nM. For the same molecule, the IC50 in series [3] (setting [8]) is 3600 nM; in series [3] (setting [9]) it was over 10000 nM; in [3] (setting [10]), 2700 nM; in series [3] (setting [11]) it was 2700 nM; in the series on CCRF-CEM/MTX it was over 100000 nM; with CCRF-CEM/FPGS^- (FPGS-deficient mutant) it was over 10000 nM.
Turning to `Nc1nc2c(c(=O)[nH]1)CC(CCc1ccc(C(=O)N[C@@H](CCC(=O)O)C(=O)O)cc1)CN2` (stereo partly shown) [DDATHF, 5,10-dideaza-5,6,7,8-tetrahydrofolic acid], the “In vivo antitumor effect” value in [5] is “effective in vivo against solid murine and human tumors”.
As to `Nc1nc2ccc(CC(C=O)c3ccc(C(=O)N[C@@H](CCC(=O)O)C(=O)O)cc3)cc2c(=O)[nH]1` (stereo partly shown) [compound 4, 10-formyl-TDAF], the Ki on GAR Tfase is 260 nM.
As to `Nc1nc(N)c(CCCC(C(=O)C(F)(F)F)c2ccc(C(=O)N[C@@H](CCC(=O)O)C(=O)O)cc2)c(=O)[nH]1` (stereo partly shown) [compound 5, 10-CF3CO-DDACTHF], the inhibition constant Ki is over 100000 nM in series [2] (setting [7]) and 15 nM on GAR Tfase. Besides, the IC50 in series [3] (setting [8]) is 17 nM; in [3] (setting [9]), over 10000 nM; in series [3] (setting [10]), 16 nM; in the series on CCRF-CEM/FPGS^- (FPGS-deficient mutant), over 10000 nM.
For `COc1cc(NCc2ccc3nc(N)nc(N)c3c2C)cc(OC)c1OC` [neutrexin (trimetrexate), trimetrexate], the “Sensitivity of resistant cells with 90–99% loss of FPGS activity” value in [6] is “marked hypersensitivity”.
